# “And” between values parts separate entries of the source, which are not always exact repeats. Identical values can stand only once. The source made the active and inactive calls.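 Rule for the calls: active = signal falling with dose, half-maximal concentration at or below ten times the highest valid dose tested; inconclusive = flat curve with loss between 30% and 70%, or a poor fit; inactive = the rest, including flat or rising curves.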
# Tested on: not listed separately
# Experiment: Ras-transformed BJeLR cell killing – BJeLR cells, dry powder, set 2, dose response (AID 493053)
# Conditions: BJeLR fibroblasts viability, Alamar Blue fluorescence, 48 h; at 48 µM (top of the series)
# Method in brief: (§1)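 Buffer or medium: DMEM and M199 growth medium with heat-inactivated fetal bovine serum; incubation: 48-h compound exposure (37 °C, 5% CO2), then ~16-h dye incubation; technique: Alamar Blue fluorescence, 544/590 nm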
row,SMILES,"activity change, negative = viability loss"
1,Cc1onc(C(=O)N2CCN(C(c3ccccc3)c3ccccc3)CC2)c1N,10.4% (inactive)
2,Cc1onc(C(=O)N2CCN(C(c3ccccc3)c3ccccc3)CC2)c1NS(C)(=O)=O,15.2% (inactive)
3,O=C(c1ccc([N+](=O)[O-])o1)N1CCCN(C(c2ccccc2)c2ccccc2)CC1,-4.17% (inactive)
4,O=[N+]([O-])c1ccc(CN2CCN(C(c3ccccc3)c3ccccc3)CC2)o1,2.87% (inactive)
5,Cc1oc(C)c(C(=O)N2CCN(C(c3ccccc3)c3ccccc3)CC2)c1C,12.2% (inactive)
6,CC(C)c1onc(C(=O)N2CCN(C(c3ccccc3)c3ccccc3)CC2)c1[N+](=O)[O-],2.95% (inactive)
7,Cc1onc(C(=O)N2CCN(C(c3ccccc3)c3ccccc3)CC2)c1C,15.3% (inactive)
8,Cc1ccc(C(=O)N2CCN(C(c3ccccc3)c3ccccc3)CC2)c([N+](=O)[O-])c1,14.9% (inactive)
9,Cc1onc(C(=O)N2CCN(C(c3ccncc3)c3ccncc3)CC2)c1[N+](=O)[O-],8.19% (inactive)
10,Cc1onc(C(=O)N2CCN(C(c3ccccc3)c3ccccc3)CC2)c1Br,11.7% (inactive)
11,O=C(c1noc2ccccc12)N1CCN(C(c2ccccc2)c2ccccc2)CC1,3.47% (inactive)
12,Cc1onc(C(=O)N2CCN(C(c3ccccn3)c3ccccn3)CC2)c1[N+](=O)[O-],9.75% (inactive)
13,CC(=O)Nc1c(C(=O)N2CCN(C(c3ccccc3)c3ccccc3)CC2)noc1C,11.2% (inactive)

# Same assay, conditions: BJeLR fibroblasts viability, Alamar Blue fluorescence, 48 h; at 68 µM (top of the series)
row,SMILES,"activity change, negative = viability loss"
1,Cc1cc(C(=O)N2CCN(Cc3ccccc3)CC2)no1,4.49% (inactive)
2,COc1ccccc1N1CCN(C(=O)c2noc(C)c2[N+](=O)[O-])CC1,-5.96% (inactive)
3,CCOC(=O)N1CCN(C(=O)c2noc(C)c2[N+](=O)[O-])CC1,-2.12% (inactive)
4,Cc1onc(C(=O)NCc2ccc(F)cc2)c1[N+](=O)[O-],-1.57% (inactive)
5,Cc1onc(C(=O)N2CCOCC2)c1[N+](=O)[O-],-1.92% (inactive)

# Tested on: BJeLR fibroblasts viability, Alamar Blue fluorescence, 48 h
# Experiment: as above
# Conditions: not given
# Method in brief: as §1
row,SMILES,AC50
1,Cc1onc(C(=O)N2CCN(Cc3ccccc3)CC2)c1[N+](=O)[O-],65300 nM
2,Cc1onc(C(=O)N2CCN(C(c3ccc(Cl)cc3)c3ccc(Cl)cc3)CC2)c1[N+](=O)[O-],71 nM
3,O=C(c1ccc([N+](=O)[O-])o1)N1CCN(C(c2ccc(F)cc2)c2ccc(F)cc2)CC1,50800 nM
4,Cc1onc(C(=O)N2CCN(C(c3ccccc3)c3ccccc3)CC2)c1[N+](=O)[O-],2270 nM and 1030 nM
5,Cc1onc(C(=O)N2CCN(C(c3ccc(F)cc3)c3ccc(F)cc3)CC2)c1[N+](=O)[O-],183 nM
6,O=C(NCCNC(c1ccccc1)c1ccccc1)c1ccc([N+](=O)[O-])o1,39100 nM
7,Cc1onc(C(=O)N2CCN(C(c3ccccc3)c3ccc(Cl)cc3)CC2)c1[N+](=O)[O-] (stereo not drawn),129 nM
8,Cc1onc(C(=O)NCCNC(c2ccccc2)c2ccccc2)c1[N+](=O)[O-],21600 nM
9,COc1ccc(C(c2ccc(OC)cc2)N2CCN(C(=O)c3noc(C)c3[N+](=O)[O-])CC2)cc1,1570 nM
10,Cc1onc(C(=O)N2CCCN(C(c3ccccc3)c3ccccc3)CC2)c1[N+](=O)[O-],773 nM

# Source: PubChem BioAssay AID493053 (Broad Institute, 2011)
